Compound activity as filed in PubChem.
SENP1 inh: SENP1 (human) catalytic domain inhibition | actives 0.21% (n = 360,000) | Q9P0U3 | AID 624204 | recombinant SENP1 catalytic domain, CyPet-SUMO1-YPet FRET cleavage | inhibition, % at 10 µM;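 active means inhibition at least 30% at 10 µM, raw YFP signal under a set limit, fluorescence ratio 0.5 to 1.5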
Target sequence (Q9P0U3 419-644 limits assumed): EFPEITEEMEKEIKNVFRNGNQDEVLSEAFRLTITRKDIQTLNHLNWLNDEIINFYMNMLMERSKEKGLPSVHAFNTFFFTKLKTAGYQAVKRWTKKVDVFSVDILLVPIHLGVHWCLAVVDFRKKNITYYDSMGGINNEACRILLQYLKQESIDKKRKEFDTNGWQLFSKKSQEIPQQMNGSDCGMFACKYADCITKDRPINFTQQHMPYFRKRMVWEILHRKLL
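Material – human SENP1 catalytic domain · Input – SENP1 enzyme, 20 pM final · Compound dosing – single concentration of 10 µM compound, 0.5% DMSO final · Timing – enzyme reaction for 50 min at room temperature, dark · Measured by – FRET fluorescence in CFP and YFP emission channels · Control set – no-enzyme wells low, DMSO-plus-enzyme wells high control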
NR3A LBD binder: NR3A (human) ligand-binding domain modulation. NR3A LBD differential scanning fluorimetry, Tm shift; 0% = protein alone, 100% = glycine-bound protein. Tm shift relative to glycine control, % at 25 µM. actives 2.5% (n = 340,000);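 active means melting temperature shift of at least 10% of the positive control shift, at one fixed dose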
MPTP block: blocks calcium-induced mitochondrial swelling; isolated mouse mitochondria, Ca2+ swelling absorbance, 30 min; inhibition, % at 10 µM; actives 1.4% (n = 360,000);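 active means inhibition of 50% or more, scaled per plate between neutral and stimulator controls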
EBI2 block: EBI2 (human) antagonism; P32249; EBI2 beta-arrestin recruitment, luminescence, 7a,25-OHC stimulated; inhibition, % at 5 µM; actives 0.81% (n = 360,000); AID 651636; in the data active means inhibition above about 38%;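 further: enzyme fragment complementation signal reports receptor beta-arrestin coupling in cells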
Rh123 counter: mitochondrial membrane potential, counter-screen; shares compounds with MPTP block; isolated mitochondria, Rhodamine 123 fluorescence; inhibition, % at 10 µM; AID 624504; actives 78% (n = 5,000); in the data active means inhibition above about 22%
MPTP swell DR: dose response confirmation of mitochondrial permeability transition pore inhibitors; shares compounds with MPTP block; isolated mitochondria swelling, absorbance; IC50, µM; actives 58% (n = 780); in the data active means IC50 below about 20 µM
MPTP counter DR: active in counter-screen for permeability transition pore inhibitors; IC50, µM; isolated mitochondria counterscreen, fluorescence read-out; actives 49% (n = 780); shares compounds with MPTP block; AID 651564; in the data active means IC50 below about 80 µM
Numbers stand for hits. Compounds with a hit are over-represented: about 4.4% of the library has one in this group of screens.

How did CCc1ccccc1NC(=O)C1CCCN(c2nn3c(=O)cc(C)nc3s2)C1 (stereo not drawn) do in these assays?
SENP1 inh: inactive; NR3A LBD binder: inactive; MPTP block: inactive; EBI2 block: inactive

What do the screens show for `COc1ccc(-c2cc(C(F)(F)F)nc(SCCC(=O)NCc3ccccc3)n2)cc1`?
SENP1 inh: inactive; NR3A LBD binder: inactive; MPTP block: 59.6; EBI2 block: inactive; Rh123 counter: inactive; MPTP swell DR: inactive; MPTP counter DR: inactive

What do the screens show for `CCOc1ccccc1C(=O)Nc1cc(Cl)ccc1O`?
SENP1 inh: inactive; NR3A LBD binder: 16; MPTP block: 92; EBI2 block: inactive; Rh123 counter: 76

What do the screens show for `COc1ccc([N+](=O)[O-])cc1Nc1c2ccccc2nc2ccccc12`?
SENP1 inh: inactive; NR3A LBD binder: inactive; MPTP block: inactive; EBI2 block: inactive

Results for COc1ccc(NC(=O)Nc2cccc(C(F)(F)F)c2)cn1 ?
SENP1 inh: inactive; NR3A LBD binder: 26.0; MPTP block: 100.0; EBI2 block: inactive; Rh123 counter: 89.9

What do the screens show for `Cc1ccccc1NC(=O)c1sc(NC(=O)COc2ccccc2)c(C#N)c1C`?
SENP1 inh: inactive; NR3A LBD binder: inactive; MPTP block: 54.2; EBI2 block: inactive; Rh123 counter: 75.4

How did Cc1ccc(Cl)cc1NC(=O)c1ccccc1OCC(=O)Nc1ccc(Cl)cc1 do in these assays?
SENP1 inh: inactive; NR3A LBD binder: 30; MPTP block: 88; EBI2 block: inactive; Rh123 counter: 93

Results for NS(=O)(=O)c1ccc(Sc2nc3ccccc3s2)c([N+](=O)[O-])c1 ?
SENP1 inh: inactive; NR3A LBD binder: inactive; MPTP block: 59.6; EBI2 block: inactive; Rh123 counter: 43.0

What do the screens show for `CN(C(=O)CSc1nc2ccccc2c(=O)n1-c1ccc(F)cc1)C1CCS(=O)(=O)C1` (stereo not drawn)?
SENP1 inh: inactive; NR3A LBD binder: inactive; MPTP block: inactive; EBI2 block: inactive

What do the screens show for `CCc1c(C2(O)CCCCC2)[nH]c2cc(C(F)(F)F)ccc12`?
SENP1 inh: inactive; NR3A LBD binder: inactive; MPTP block: 82.4; EBI2 block: inactive; Rh123 counter: 86.5

How did COC(=O)c1c(NC(NC(=O)C(C)C)C(Cl)(Cl)Cl)sc2c1CCCC2 (stereo not drawn) do in these assays?
SENP1 inh: inactive; NR3A LBD binder: inactive; MPTP block: inactive; EBI2 block: inactive

How did O=C(c1cc(C2CC2)nc2ccc(Br)cc12)N1N=C(C(F)F)CC1(O)C(F)F (stereo not drawn) do in these assays?
SENP1 inh: inactive; NR3A LBD binder: inactive; MPTP block: 75.3; EBI2 block: inactive; Rh123 counter: 84.2

What do the screens show for `Cc1cccc(C)c1OCC(O)CN1CCC(CN2C(=O)c3cccc4cccc(c34)C2=O)CC1` (stereo not drawn)?
SENP1 inh: inactive; NR3A LBD binder: inactive; MPTP block: 62.2; EBI2 block: inactive; Rh123 counter: inactive

How did O=C(C(Cl)Cl)N1CC2CCC(CC2)C1 do in these assays?
SENP1 inh: inactive; NR3A LBD binder: inactive; MPTP block: inactive; EBI2 block: inactive

How did O=C(O)/C=C/C(=O)N1CCN(c2cccc(Cl)c2)CC1 do in these assays?
SENP1 inh: inactive; NR3A LBD binder: inactive; MPTP block: inactive; EBI2 block: inactive

Results for N#CCCn1nc(-c2ccc([N+](=O)[O-])cc2)cc1Nc1ccccc1NC(=O)C(F)(F)F ?
SENP1 inh: inactive; NR3A LBD binder: inactive; MPTP block: 93; EBI2 block: inactive; Rh123 counter: 91

Results for O=C(Cc1ccc(Cl)cc1Cl)Nc1ccc(OC(F)F)c(Cl)c1 ?
SENP1 inh: inactive; NR3A LBD binder: inactive; MPTP block: 74; EBI2 block: inactive; Rh123 counter: 84

Results for CC(C)CCN1CCN(Cc2ccc(C#CCCO)cc2)CC1CCO (stereo not drawn) ?
SENP1 inh: inactive; NR3A LBD binder: inactive; MPTP block: inactive; EBI2 block: inactive

How did COc1cc(N(C)C)ccc1C=c1c2ccccc2n2c1cc(-c1ccccc1)[n+]2C do in these assays?
SENP1 inh: inactive; NR3A LBD binder: inactive; MPTP block: 56; EBI2 block: inactive; Rh123 counter: 77

What do the screens show for `CCOC(=O)COc1ccc(C(=O)Nc2cccc(Cl)c2C)cc1`?
SENP1 inh: inactive; NR3A LBD binder: inactive; MPTP block: inactive; EBI2 block: inactive

Results for O=[N+]([O-])c1ccc(N/N=C/C=C/c2ccco2)cc1 ?
SENP1 inh: inactive; NR3A LBD binder: 41.4; MPTP block: 75.8; EBI2 block: inactive; Rh123 counter: 70.4
